From ChEMBL document CHEMBL4513216, “Probing the Open Global Health Chemical Diversity Library for Multistage-Active Starting Points for Next-Generation Antimalarials” (ACS Infect Dis, 2020) come the findings set out here.

The data set is described as follows: Toxicity liver stage against HepG2, at 10uM. Type of data set: cell-based. Further details: test concentration 10 uM, cell line HepG2-A16-CD81EGFP. The note with it: human, HepG2-A16-CD81EGFP cells; read-out: INHIBITION
An outline of the steps: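 Uninfected HepG2-A16-CD81EGFP cells, 3 × 10^3 per well, 1536-well, plated on prespotted compound at 10 μM final, parasite-free screening media added to match infected plates; puromycin 10 μM positive, DMSO 0.5% negative; run in parallel with 48 h PbLuc assay at 37 °C, 5% CO2; viability by CellTiter-Glo luminescence, normalized to controls.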
`COC(=O)COn1c(SC(C)C)nc2ccccc2c1=O`: the cytotoxicity at 10 µM is -6.17%.

Regarding `COc1ccc(NC(=O)C2OC(c3cccs3)=NN2C(C)=O)cc1` (stereo unspecified), the cytotoxicity at 10 µM was -1.6%.

`CC(C)(Oc1ccc(C(N)=O)cc1)C(=O)N(CCC#N)CC1CCCO1` (stereo unspecified): the cytotoxicity at 10 µM turned out to be 5.55%.

`COc1ccccc1CN1CC(O)CN(S(=O)(=O)C(C)C)CC1=O` (stereo unspecified): the cytotoxicity at 10 µM is -12.4%.

Turning to `CCOC(=O)N1CC(=O)N(CCc2ccccc2)CC(O)C1` (stereo unspecified), the cytotoxicity at 10 µM was -4.73%.

In the case of `CC(C)CNC(=O)Cc1cnc(-n2cccc2)s1`, the cytotoxicity at 10 µM is -3.66%.

Regarding `COc1cn(CC(=O)N2CCN(c3ccc(Cl)cc3)CC2)c(C)cc1=O`, the cytotoxicity at 10 µM was 1.82%.

For `CCN(CC)C(=O)CSc1nc2c(cnn2CCO)c(=O)[nH]1`, the cytotoxicity at 10 µM is 1.29%.

In the case of `O=S(=O)(NCC(O)c1ccoc1)c1ccc(Br)s1` (stereo unspecified), the cytotoxicity at 10 µM turned out to be 5.76%.

With `CN(C)CCNC(=O)c1noc2c1CN(C(=O)N(C)C)CC2`, the cytotoxicity at 10 µM worked out at 10.6%.

In the case of `CS(=O)(=O)N1CCC2(CCCN(c3ncc(F)cn3)C2)C1` (stereo unspecified), the cytotoxicity at 10 µM came to 5.19%.

For `c1cnc(OCc2nnc3n2CCN(Cc2ccco2)C3)nc1`, the cytotoxicity at 10 µM was -2.12%.

In the case of `c1cc(-c2nnn3c2COC(CNCC2CCOCC2)C3)ccn1` (stereo unspecified), the cytotoxicity at 10 µM was -23.8%.

`CS(=O)(=O)N1C[C@@H]2COC[C@@H](CC(=O)N3CCCCO3)[C@@H]2C1`: the cytotoxicity at 10 µM stood at 10.6%.

Take `COc1ccc(NC(=O)CCSc2ccc3nncn3n2)c(OC)c1`: the cytotoxicity at 10 µM was -15.3%.

`CC(C)NC(=O)N1CCC2(CC(C(=O)NCc3cccnc3)=NO2)C1` (stereo unspecified): the cytotoxicity at 10 µM was -0.8%.

On to `CN(C)CCn1nc(C2CCN(Cc3ccccc3)C2)c2cccnc21` (stereo unspecified), for which the cytotoxicity at 10 µM was -7.47%.

Regarding `Cn1ccc(C(=O)N2CCC(Cc3ccc4ncccc4c3)CC2)n1`, the cytotoxicity at 10 µM was 13.7%.

For `COCCNc1ccc(CC2CCCN(c3ncccn3)C2)nn1` (stereo unspecified), the cytotoxicity at 10 µM came out at 3.81%.

Consider `Cc1cc(N(C)C)cc(C2CCN(S(=O)(=O)c3cccnc3)C2)n1` (stereo unspecified), for which the cytotoxicity at 10 µM came to 4.26%.

Regarding `Cc1nc(C2CCN(S(C)(=O)=O)CC2)nc2c1CCC(=O)N2CC(C)C`, the cytotoxicity at 10 µM stood at 3.44%.

Take `Cc1c(CN2C[C@@H](O)[C@H](Oc3cccc(F)c3)C2)cnn1C`: the cytotoxicity at 10 µM is -8.21%.

For `Cc1nn(C)cc1S(=O)(=O)NC1(CN2CCOCC2)CCCCC1`, the cytotoxicity at 10 µM was -8.27%.

In the case of `Cc1ccc2c(c1)C(=O)NCC1(CCN(C(=O)c3ccccn3)CC1)O2`, the cytotoxicity at 10 µM was -25%.

`Cc1ccccc1CN1CCOC(c2nccc(CN(C)C)n2)C1` (stereo unspecified): the cytotoxicity at 10 µM was -9.19%.

For `Cc1ccccc1-c1cncc(C2CCN(Cc3cnn(C)c3)CC2)n1`, the cytotoxicity at 10 µM is -30.6%.

Regarding `O=C(c1ccncc1)N1CC[C@@H](O)[C@@H](O)[C@H](N2CCC(F)(F)CC2)C1`, the cytotoxicity at 10 µM is -10%.

In the case of `CNc1cc(CNC(=O)c2cccnc2)nc(-c2ccncc2)n1`, the cytotoxicity at 10 µM is -9.88%.

For the molecule `Cc1cc(C)n(Cc2ccc(C(=O)N3CCOCC3(C)C)cc2)n1`, the cytotoxicity at 10 µM is -9.23%.

Turning to `CC(=O)NC1CCN(C(=O)Nc2cccc(C(F)(F)F)c2)CC1`, the cytotoxicity at 10 µM was -6.74%.

Take `O=C(OCCF)c1cccc(C(=O)N2CCCC2)n1`: the cytotoxicity at 10 µM stood at 0.684%.

For the molecule `Cc1ccc(-c2noc(Cn3nc(C(N)=O)ccc3=O)n2)cc1`, the cytotoxicity at 10 µM is -1.6%.

Turning to `COC1CCN(CCNC(=O)NC(C)c2cccc(Cl)c2)CC1` (stereo unspecified), the cytotoxicity at 10 µM was -2.46%.

With `CCN(CC)C(=O)CCCNC(=O)c1csc(NC2CC2)n1`, the cytotoxicity at 10 µM was 8.67%.

As to `CCc1nc(C(=O)N(C)CC(=O)N(C)C)nn1-c1ccccc1Cl`, the cytotoxicity at 10 µM is -23.5%.

For the molecule `COc1cccc(S(=O)(=O)CCN2CCN(CC(F)F)CC2)c1`, the cytotoxicity at 10 µM is -3.96%.

With `COc1ccccc1C(=O)NS(=O)(=O)c1cncc(Br)c1`, the cytotoxicity at 10 µM was -6.05%.

Regarding `CC(C)NC(=O)Nc1ccc(CS(C)(=O)=O)cc1`, the cytotoxicity at 10 µM stood at 1.69%.

For the molecule `CCCc1noc(CCC(=O)N2CCCCC2Cn2cc(C)cn2)n1` (stereo unspecified), the cytotoxicity at 10 µM is -0.232%.

Consider `COc1ccc(CNC(=O)NCc2ccc(C(N)=O)cc2)cn1`, for which the cytotoxicity at 10 µM is -2.94%.

Consider `Cc1ncc(CN(C)C(=O)Nc2cccc(C(=O)N3CCOCC3)c2)s1`, for which the cytotoxicity at 10 µM is 11.6%.

As to `Cc1nn(C)c(C)c1OCC(=O)N1CCCCC1`, the cytotoxicity at 10 µM came out at 2.23%.

As for `CCC(CC)(CC)NC(=O)Nc1nnc(-c2ccccn2)s1`, the cytotoxicity at 10 µM is -2.27%.

As for `NC(=O)Cn1ccc(NC(=O)C2(c3cccc(F)c3)CCC2)n1`, the cytotoxicity at 10 µM is -5.75%.

For `NC(=O)c1ccc(OCC(=O)N2CCCC2c2ccc[nH]2)cc1` (stereo unspecified), the cytotoxicity at 10 µM is -5.82%.

Consider `Cc1cc(Br)c(O)c(C(=O)N2CCC(CN3CCCCCC3)CC2)c1`, for which the cytotoxicity at 10 µM was 8.29%.

Turning to `CC(C)c1noc(CS(=O)(=O)CC(=O)NCc2cccs2)n1`, the cytotoxicity at 10 µM was 2.71%.

Consider `CC(Sc1nnc(C2CC2)n1CC(N)=O)c1ccc(F)c(Cl)c1` (stereo unspecified), for which the cytotoxicity at 10 µM came to 4.26%.

As to `CCN1CCC2(COCc3cnc(-c4cccnc4)nc32)C1` (stereo unspecified), the cytotoxicity at 10 µM worked out at 4.04%.

On to `CC(=O)NCC(=O)N1CCN(CC2CC2)c2ncccc2C1`, for which the cytotoxicity at 10 µM was 0.359%.

With `Cc1cnc(C)c(N2CCCC(C/C=C/c3ccccc3)(C(=O)O)C2)n1` (stereo unspecified), the cytotoxicity at 10 µM stood at 9.42%.

`O=C(CCC1CCCN(S(=O)(=O)C2CC2)C1)Nc1ccc(Cl)cc1` (stereo unspecified): the cytotoxicity at 10 µM turned out to be 3.69%.

In the case of `Cc1nc(CN(C)C(=O)Nc2cccc(C)c2C)no1`, the cytotoxicity at 10 µM was -0.739%.

For the molecule `COc1cc(C)cc(C(C(=O)O)N(C)CCN2CCCC2)c1OC` (stereo unspecified), the cytotoxicity at 10 µM amounted to 0.712%.

For `CN(C)CCN(C)C1CCCN(C(=O)c2ccc(Cn3ccnc3)o2)C1` (stereo unspecified), the cytotoxicity at 10 µM was found to be 6.69%.

In the case of `O=C(COc1ccccc1O)N1CCOC(C(F)(F)F)C1` (stereo unspecified), the cytotoxicity at 10 µM was -2.3%.

On to `CCN(C)S(=O)(=O)NCC1CCN(Cc2ccccc2F)C1` (stereo unspecified), for which the cytotoxicity at 10 µM was -2.48%.

Consider `Cn1nc(C2CC2)c2c1NC(=O)CC2c1cc(CN2CCCC2)cs1` (stereo unspecified), for which the cytotoxicity at 10 µM was -2.2%.

For the molecule `c1cc2c(cc1OC[C@@H]1CCCN3CCCC[C@H]13)OCCO2`, the cytotoxicity at 10 µM was -2.48%.

Consider `Cn1c(C2CCCN2C(=O)c2cn(CCN)nn2)nc2ccccc21` (stereo unspecified), for which the cytotoxicity at 10 µM turned out to be 3.76%.

Regarding `CCn1c(C2CCN(Cc3cc(C)n(NC(C)=O)c3C)CC2)n[nH]c1=O`, the cytotoxicity at 10 µM is 4.74%.

As for `CCCc1nnc(C(=O)N(C)Cc2cnc3ccccn23)o1`, the cytotoxicity at 10 µM was -3.41%.

Consider `CC(=O)Nc1ccc(Oc2cccc(CN3CCCC3)c2)cc1`, for which the cytotoxicity at 10 µM is -14%.

With `Cc1nc(O)cc(C2CCCN(C(=O)CN(C)c3ccccc3)C2)n1` (stereo unspecified), the cytotoxicity at 10 µM stood at 12.8%.

For `Cc1ccccc1C1CCN(CCn2cc(-c3nccn3C)nn2)C1` (stereo unspecified), the cytotoxicity at 10 µM was 4.96%.

Turning to `CCS(=O)(=O)c1ncc(CN(C)Cc2ccccc2OC)n1CCOC`, the cytotoxicity at 10 µM is -2.23%.

Consider `CCN(Cc1cnn(C)c1)C(=O)c1ccc(C)c(N2CCNC2=O)c1`, for which the cytotoxicity at 10 µM was -7.08%.

As for `COc1ccc(OC2CCN(C(=O)CCc3nc(Cl)n[nH]3)CC2)cc1`, the cytotoxicity at 10 µM was 4.47%.

Turning to `Cc1nn(C)cc1C(=O)N1CCCC(c2nccn2Cc2cscn2)C1` (stereo unspecified), the cytotoxicity at 10 µM was -4.32%.

Turning to `Cc1ccnc(NC(=O)C(C)Cn2cncn2)c1` (stereo unspecified), the cytotoxicity at 10 µM amounted to 0.298%.

`C[C@@H]1CN(C(=O)CCN2CCCC2)CC[C@@]1(O)C1CCC1`: the cytotoxicity at 10 µM is -7.97%.

For `CC(Nc1cccc(CN2CCOC2=O)c1)C(=O)Nc1cccc(F)c1` (stereo unspecified), the cytotoxicity at 10 µM was -9.16%.

With `Cc1ccc(CC(=O)N2CCN(CC(O)C(C)(C)C)CC2)cn1` (stereo unspecified), the cytotoxicity at 10 µM was -4.51%.

In the case of `Cc1noc(C)c1CC(=O)N1CCN(Cc2cscn2)CC1`, the cytotoxicity at 10 µM was -8.72%.

In the case of `CCC1CN(C(=O)Nc2cnc3c(cnn3C(C)C)c2)CCO1` (stereo unspecified), the cytotoxicity at 10 µM was -9.46%.

Turning to `CC(NC(=O)Cc1cccs1)c1nnc2n1CCCCC2` (stereo unspecified), the cytotoxicity at 10 µM is -15.5%.

In the case of `CC(C)c1ncc2c(n1)CN(Cc1nc(-c3ccoc3)no1)CC2`, the cytotoxicity at 10 µM is -3%.

As to `Cc1cnn(CC2CN(CC(=O)Nc3nnc(C)s3)CCO2)c1` (stereo unspecified), the cytotoxicity at 10 µM is -0.472%.

With `COc1c(CNC(c2ccc(F)cc2)c2nccn2C)c(C)nn1C` (stereo unspecified), the cytotoxicity at 10 µM is -12.7%.

Take `CNS(=O)(=O)Cc1ccc(CNC(=O)Nc2cn[nH]c2)cc1`: the cytotoxicity at 10 µM is -0.935%.

For the molecule `CC(Cn1cccn1)NC(=O)N(C)Cc1ccc(Cl)s1` (stereo unspecified), the cytotoxicity at 10 µM was -11.9%.

With `C1CC(NCc2nc(C3CC3)no2)CN(Cc2noc(C3CC3)n2)C1` (stereo unspecified), the cytotoxicity at 10 µM was -8.65%.

On to `Cc1cc(C)n(CC2CCCN2CC(=O)N(C)Cc2cnn(C)c2)n1` (stereo unspecified), for which the cytotoxicity at 10 µM was -5.85%.

Turning to `c1cnnc(N2CCCC(NCc3cn4ccccc4n3)C2)c1` (stereo unspecified), the cytotoxicity at 10 µM was -5.87%.

In the case of `Cc1nc(NC2CCCCC2)cc(C2CCCNC2)n1` (stereo unspecified), the cytotoxicity at 10 µM is -30.3%.

Turning to `CCC(CC)C(=O)N1CCC2(C1)CN(c1ccccc1)C(=O)CN2C` (stereo unspecified), the cytotoxicity at 10 µM came out at 3.5%.

With `CCc1nc2ccccc2c(=O)n1CC1(O)CCNCC1`, the cytotoxicity at 10 µM was -15.3%.

On to `Cc1ccc(C(=O)N2CCC3(CC2)CCN(CCN(C)C)C3=O)cn1`, for which the cytotoxicity at 10 µM is 5.36%.

For `CN(Cc1cccnc1)Cc1cn2c(n1)CN(C1CCOC1)CC2` (stereo unspecified), the cytotoxicity at 10 µM is 6.2%.

In the case of `CC(C)c1cc(C(=O)N2CCOC3(CCNCC3)C2)no1`, the cytotoxicity at 10 µM turned out to be 3.65%.

Regarding `Cc1ccc(C(=O)N2Cc3c(CN4CCCCC4)nn(C)c3C2)o1`, the cytotoxicity at 10 µM was -1.94%.

Take `CC(C)c1cc(C(=O)N2CCc3nc(C4CCCN4)ncc3C2)cs1` (stereo unspecified): the cytotoxicity at 10 µM was -16.5%.

For `c1cnn(Cc2nnc3n2CCCN(CC2CCOCC2)C3)c1`, the cytotoxicity at 10 µM was determined as 2.6%.

Take `O=C1COC2(CCN(C(=O)c3ccco3)CC2)CN1Cc1ccccn1`: the cytotoxicity at 10 µM was 6.45%.

Take `Cc1ccccc1CN1C[C@H]2CC[C@@H](C1)N(CC1CCC1)C2=O`: the cytotoxicity at 10 µM amounted to 4.86%.

On to `CCOc1ccc(C(=O)N2C[C@@H]3CC[C@H]2CN(C)C3)cc1OCC`, for which the cytotoxicity at 10 µM was -15.7%.
